Reference: ChEMBL document CHEMBL4371078, “N-Naphthoyl-substituted indole thio-barbituric acid analogs inhibit the helicase activity of the hepatitis C virus NS3” (Bioorg Med Chem Lett, 2019)
Activity calls are given as the source filed them. The calls are words filed in the database; no cut-off is given here.

Legend:
[1] = system: Hepatitis C virus subtype 1b; test: Inhibition of recombinant full length HCV genotype 1b NS3 helicase activity assessed as reduction in 5'-FAM labeled dsDNA substrate unwinding at 30 uM preincubated for 10 mins followed by MgCl2/ATP addition and measured after 30 mins by real-time fluorescence assay
Outline: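 96-well real-time unwinding of a fluorescently labelled duplex DNA by full-length recombinant NS3 with saturating ATP and Mg2+. Read-out was the increase in FAM fluorescence. Compounds were tested at 30 µM in 5% DMSO. Unwinding rates were normalized to DMSO controls. Values are the mean ± standard deviation of triplicate measurements.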

[2] = system: Hepatitis C virus subtype 1b; test: Inhibition of polyU RNA-stimulated recombinant full length HCV genotype 1b NS3 ATPase activity assessed as Kcat for substrate at 25 uM in presence of 5 mM ATP measured for 1 min by pyruvate kinase/ lactate dehydrogenase enzyme coupled spectrophotometric method (reference value: 68 /s)
[3] = system: Hepatitis C virus subtype 1b; test: Inhibition of polyU RNA-stimulated recombinant full length HCV genotype 1b NS3 ATPase activity assessed as Km for substrate at 25 uM in presence of 5 mM ATP measured for 1 min by pyruvate kinase/ lactate dehydrogenase enzyme coupled spectrophotometric method (reference value: 0.41 mM)
[4] = (§1) Inhibition of recombinant full length HCV genotype 1b NS3 helicase activity assessed as reduction in 5'-FAM labeled dsDNA substrate unwinding preincubated for 10 mins followed by MgCl2/ATP addition and measured after 30 mins by real-time fluorescence assay; design: species or system Hepatitis C virus subtype 1b
Outline: (§2)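 Real-time plate unwinding of a FAM-labelled duplex DNA by full-length recombinant NS3 with saturating ATP and Mg2+, read as the fluorescence increase. Compounds were dosed over a range to derive an IC50.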

[5] = system: Hepatitis C virus subtype 1b; test: as §1; outline: as §2
[6] = system: Hepatitis C virus subtype 1b; test: (§3) Inhibition of recombinant full length HCV genotype 1b NS3 helicase activity assessed as reduction in radiolabeled dsDNA substrate unwinding by measuring unwinding rate constant at 25 uM preincubated for 5 mins followed by MgCl2/ATP addition and measured up to 50 mins by PAGE based phosphor imaging analysis (reference value: 0.039 +/- 0.002 /min)
Outline: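 Gel-based unwinding of 2 nM radiolabelled duplex DNA by 100 nM recombinant NS3 with excess ATP. Compound was present at 25 µM. Unwound fraction was quantified at time points and fit to a single exponential for the rate constant. Triplicate experiments were averaged.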

[7] = system: Hepatitis C virus subtype 1b; test: as §3, with “radiolabeled 38 bp dsRNA” for “radiolabeled dsDNA”, “for 20” for “for 5”, “to 4” for “to 50”, “value: 1.84” for “value: 0.039”, “+/- 0.19” for “+/- 0.002”
Outline: (§4)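 Polyacrylamide gel unwinding of a radiolabelled 38 bp duplex RNA by recombinant NS3 with compound at 25 µM. Radioactivity at time points from triplicate experiments was averaged and fit to a single exponential to give rate constants.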

[8] = system: Hepatitis C virus subtype 1b; test: Inhibition of recombinant full length HCV genotype 1b NS3 helicase activity assessed as reduction in radiolabeled 38 bp dsRNA substrate unwinding t 25 uM preincubated for 20 mins followed by MgCl2/ATP addition and measured up to 4 mins by PAGE based phosphor imaging analysis relative to control; outline: as §4
[9] = Inhibition of recombinant full length HCV genotype 1b NS3 interaction with 3'-FAM labeled ssDNA assessed as Kd for NS3-ssDNA complex at 25 uM by fluorescence polarization assay (reference value: 3.3 +/- 0.2 nM); design: species or system Hepatitis C virus subtype 1b
Hepacivirus hominis [10] = test: Inhibition of HCV NS3/4A protease activity at 25 uM using Ac-Asp-Glu-Asp-EDANS-Glu-Glu-Abu-L-Lactoyl-Ser-Lys DABCYL-NH2 as substrate measured for 30 mins by fluorescence assay
Outline: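 NS3–4A protease activity read by fluorescence of the internally quenched EDANS/DABCYL peptide after cleavage. Compounds were tested at 25 µM, with telaprevir at 10 µM as the positive control. Activities were normalized. Values are the mean ± standard deviation of triplicate measurements.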

Hepacivirus hominis [11] = test: Inhibition of HCV NS3/4A protease activity at 10 uM using Ac-Asp-Glu-Asp-EDANS-Glu-Glu-Abu-L-Lactoyl-Ser-Lys DABCYL-NH2 as substrate measured for 30 mins by fluorescence assay relative to control
Outline: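 Recombinant HCV NS3–4A with full protease activity, incubated with the internally quenched EDANS/DABCYL peptide substrate; cleavage read as the rise in fluorescence. Activities were normalized to control and given as mean ± standard deviation of triplicate measurements.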

| Structure (SMILES) | inhibition [1] | kcat [2] [s⁻¹] | Km [3] [µM] | IC50 [4] [µM] | inhibition [5] | K [6] [min⁻¹] | K [7] [min⁻¹] | inhibition [8] [%] | Kd [9] [µM] | inhibition (Hepacivirus hominis [10]) | inhibition (Hepacivirus hominis [11]) [%] |
| --- | --- | --- | --- | --- | --- | --- | --- | --- | --- | --- | --- |
| O=C1NC(=S)NC(=O)C1=Cc1cn(C(=O)c2ccc3ccccc3c2)c2ccc(Cl)cc12 | inactive | – | – | – | – | – | – | – | – | – | – |
| COc1ccc2c(c1)c(C=C1C(=O)NC(=S)NC1=O)cn2C(=O)c1ccc2ccccc2c1 | Active | 73 | 1000 | 21.4 | Dose-dependent effect | 0.021 | 2.38 | 50 | 0.0028 | inactive | – |
| COc1ccc2c(c1)c(C=C1C(=O)NC(=S)NC1=O)cn2C(=O)c1cccc2ccccc12 | Active | 68.7 | 860 | 23.5 | Dose-dependent effect | 0.024 | 2.14 | 50 | 0.0057 | inactive | – |
| O=C1NC(=S)NC(=O)C1=Cc1cn(C(=O)c2ccc3ccccc3c2)c2ccccc12 | Active | 65.3 | 480 | 21.6 | Dose-dependent effect | 0.018 | 1.81 | 50 | 0.0031 | inactive | – |
| O=C1NC(=S)NC(=O)C1=Cc1cn(C(=O)c2cccc3ccccc23)c2ccc(Cl)cc12 | inactive | – | – | – | – | – | – | – | – | – | – |
| CCC[C@H](NC(=O)[C@@H]1[C@H]2CCC[C@H]2CN1C(=O)[C@@H](NC(=O)[C@@H](NC(=O)c1cnccn1)C1CCCCC1)C(C)(C)C)C(=O)C(=O)NC1CC1 | – | – | – | – | – | – | – | – | – | – | 85 |
